# High-throughput results (PubChem BioAssay)
# This is one part of a sample in which hits are shown more often than they occur.
# H69AR inhibit – growth inhibitors of human H69AR lung tumor cells | AID 598 | H69AR lung tumor viability, ATP luminescence, 72 h; stronger effect = lower value | viability, % at 10 µM | 85,000 tested, 6% active;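 active means viability at or below 40%; inactive means viability above 40%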;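 further: multidrug resistant small cell line overexpressing MRP-1 efflux transporter; 100% = mean luminescence of untreated control wells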
# PTEN del growth – PTEN-deleted cell growth suppression | AID 827 | 140,000 tested, 1.2% active | viability, % at 10 µM | HCT116 PTEN-null viability, CellTiter-Glo, 60 h; stronger effect = lower value;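 active means viability at or below a set limit, 4 SD under the median of all tested compounds, cut at about 3.7% in these data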;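 further: PTEN knockout HCT116 line with beta catenin targeted HCT116 as companion control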
# HUVEC prolif 384 – human endothelial cell proliferation inhibition. viability, % at 10 µM (by protocol). AID 648. 86,000 tested, 1.1% active. HUVEC proliferation, CellTiter-Glo luminescence, 72 h; stronger effect = lower value;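 active means viability at or below 30%; inactive means viability above 30%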;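 further: 100% = median luminescence of DMSO-only cell control wells on each plate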
# bCat KO growth – beta-catenin-lacking colon tumor cell growth suppression; HCT116 beta-catenin knockout viability, CellTiter-Glo, 60 h; stronger effect = lower value; viability, % at 10 µM; 140,000 tested, 1.5% active; AID 818;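 active means viability at or under a set limit, the compound median less 4 SD, cut at about 6% in these data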;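 further: 0% = Hyamine 1622 control at 20 µM and 100% = untreated cell control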
# Lung fibro prol – blocks proliferation of human lung fibroblasts; LL 47 human lung fibroblast viability, ATP luminescence; stronger effect = lower value; viability, % at 10 µM; 85,000 tested, 1.1% active; AID 719;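 active means viability at or below 50% in the single dose screen; inactive means viability above 50%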;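 further: compound exposure lasted 72 h before the ATP readout; 100% = median luminescence of untreated cell-only wells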
#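 Material: Human LL 47 lung fibroblast cells | Input: 1,150 cells/well | Buffer or medium: IMEM plus 15% FBS | Compound dosing: 0.1% DMSO in all compound wells | Times: Overnight cell rest, 72 h compound treatment at 37 °C | Signal: CellTiter-Glo luminescence measuring cellular ATP | Measure: % viability versus median cells-only luminescence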
# An asterisk follows results filed as active; nt = no result shown.
SMILES,H69AR inhibit,PTEN del growth,HUVEC prolif 384,bCat KO growth,Lung fibro prol
Cc1ccc2c(c1)nnn2C1CCN(S(=O)(=O)c2ccc(C(=O)N3C(C)CCCC3C)cc2)CC1 (configuration not stated),21*,54,83,49,99
Cc1cc(C)c2c(=O)n(CC(=O)NCCCN3CCN(c4ccccc4F)CC3)sc2n1,0.4*,1.8*,69,1.7*,28*
Cc1ccc(-c2cc(C(=O)Nc3cccnc3)c3ccccc3n2)o1,60,86,82,86,103
CN(O)/C=c1/ccc2c(n1)C(=O)C=CC=2,37*,15,95,22,110
Cc1ccc(OCC(=O)N/N=C\c2ccncc2)c(C)c1,nt,106,nt,96,nt
COc1cccc(N=Nc2c(N)[nH]n3c(=O)cc(-c4ccccc4)nc23)c1,nt,12,nt,3.1*,nt
COc1ccc2oc(=O)c(-c3nnc(NCc4ccco4)s3)cc2c1,2.6*,3.8*,20*,4.2*,95
CCN(CCNC(=O)C1CCN(Cc2nc(-c3ccc(Cl)cc3)oc2C)CC1)c1ccccc1,7.3*,1.6*,3.9*,1.1*,63
O=S(=O)(c1ccc2nc(COc3ccccc3)[nH]c2c1)N1CCOCC1,79,101,101,93,108
Cc1nc(N2CCN(Cc3nc4ccccc4[nH]3)CC2)c2oc3ccccc3c2n1,36*,43,72,47,88
Cc1ccccc1C1CC(c2ccccc2OC(F)F)Nc2ncnn21 (configuration not stated),0.6*,87,98,97,94
O=C(N/N=C/c1c[nH]c2ccccc12)c1cccc([N+](=O)[O-])c1,nt,79,nt,89,nt
N#Cc1cc(-c2ccc(Cl)cc2)cn(Cc2c(Cl)cccc2Cl)c1=O,nt,57,nt,62,nt
Cc1onc(C(=O)N2CCC(C(N)=O)CC2)c1-c1ccccc1Cl,91,96,100,96,101
COc1ccc(C2NC(c3ccc(OC)cc3)C(c3ccccc3)C(=O)C2c2ccccc2)cc1 (configuration not stated),nt,67,nt,81,nt
COc1cc(CC(C#N)(CO)c2nc3ccccc3[nH]2)ccc1OC(F)F (configuration not stated),nt,78,nt,84,nt
Cc1ccc(/C=N/NC(=O)CC(=O)NCc2cccnc2)cc1,nt,97,nt,99,nt
COc1cc(C(=O)N2CCCc3ccccc32)cc(OC)c1OC,25*,36,89,40,112
O=C(COc1ccccc1)N/N=C/c1ccc([N+](=O)[O-])o1,nt,1.0*,nt,1.3*,nt
CCOC(=O)COc1ccc2nsnc2c1Cl,84,96,99,82,115
Cc1[nH]c2ccccc2c1C1=NNC(=Nc2ccc(F)cc2)SC1,nt,18,nt,14,nt
COc1ccc(OC)c(NC(=O)c2cc(-c3cc(Cl)ccc3O)n[nH]2)c1,1.2*,20,45,50,50
CN(C)S(=O)(=O)c1cccc(CSc2cccc[n+]2[O-])c1,102,97,95,92,nt
O=C(Cc1cccc2ccccc12)N/N=C/c1ccc(OC(=O)/C=C/c2ccco2)cc1,24*,66,78,67,94
CCCCCCn1c2c(c(=N)c3c1CCC3)CCC2,26*,6,92,5.2*,67
SMILES,H69AR inhibit,PTEN del growth,HUVEC prolif 384,bCat KO growth,Lung fibro prol
Cc1ccc2c(c1)-c1c(ssc1=S)C(C)(C)N2C(=O)CSc1nncn1C,79,63,89,67,92
N#Cc1c(NC(=O)c2cc(C3CC3)on2)sc2c1CCC2,33*,36,61,37,99
COc1ccccc1/C=N/n1c(C)nnc1-n1nc(C)cc1C,94,116,101,108,106
Cc1[nH]n(-c2ccccc2)c(=O)c1/C=N/NC(=O)c1cccc([N+](=O)[O-])c1,nt,2.6*,nt,2.4*,nt
O=C(NCC1CCCO1)C(=Cc1cccc([N+](=O)[O-])c1)C(=O)NCC1CCCO1 (configuration not stated),nt,4,nt,5.2*,nt
CCCCOc1ccc(C(=O)N2CCC(C)CC2)cc1,100,106,108,95,100
Cc1ccc(C(=O)CSc2nnc(-c3cccnc3)n2N)cc1,27*,54,78,59,94
O=C(Nc1nnc(-c2ccccc2Cl)o1)c1ccc(S(=O)(=O)N2CCCCCC2)cc1,31*,13,3.0*,18,60
CC(=O)NNC(=O)C(O)(c1ccccc1)c1ccccc1,nt,96,nt,109,nt
